For one test, the system named is HEp-2. Description: Antiproliferative activity against human Hep2 cells after 72 hrs by MTT assay. The class given is functional, cell-based. The note with it: HEp-2, 72 h. Summed up: (§1)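 Monolayer cultures in DMEM with 10% FBS, 2 mM L-glutamine, penicillin and streptomycin, at 37 °C in 5% CO2. Seeded at 1 × 10⁴ to 3 × 10⁴ cells/mL on day 0. Compounds added at 10^-8 to 10^-4 M, then 72 h. MTT read-out, quadruplicate in three experiments, with a solvent control. IC50 by linear regression of percent growth around 50%.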
On the technique in general: Tetrazolium assays rely on reduction of a dye to a coloured formazan, in cell work by metabolically active cells.

In test [1] the test system is HeLa. Put plainly: Antiproliferative activity against human HeLa cells after 72 hrs by MTT assay. In kind it is functional, cell-based. Summed up: as §1
The subject of test [2] is MIA PaCa-2. Put plainly: Antiproliferative activity against human MiaPaCa2 cells after 72 hrs by MTT assay. The class given is functional, cell-based. As to conditions: MIA PaCa-2, 72 h. A digest of the protocol:
as §1

The next test has as its system SW-620. Description: Antiproliferative activity against human SW620 cells after 72 hrs by MTT assay. The class given is functional, cell-based. As to conditions: SW-620, 72 h. Summed up:
as §1

Another test concerns MCF7. Description: Antiproliferative activity against human MCF7 cells after 72 hrs by MTT assay. In kind it is functional, cell-based. The note with it: MCF7, 72 h. A digest of the protocol: as §1
Test [3] is described as follows: Antiproliferative activity against human WI38 cells after 72 hrs by MTT assay. In kind it is cell-based. The note with it: WI-38, 72 h.
Test [4] is filed under the species Bos taurus. Description: Inhibition of calf thymus topoisomerase 1 assessed as induction of supercoiled plasmid pCI DNA nicking at 100 uM after 30 mins by gel electrophoresis. A digest of the protocol: (§2)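 Calf thymus topoisomerase I (8 U) with 0.8 µg negatively supercoiled pCI plasmid in relaxation buffer (10 mM Tris-HCl pH 7.5, 175 mM KCl, 5 mM MgCl2, 0.1 mM EDTA, 2.5% glycerol), ± test agent, 37 °C for 30 min. Stopped with SDS, then proteinase K digestion and phenol/chloroform/isoamyl alcohol extraction. Split onto 1% agarose gels with or without 0.5 µg/mL ethidium bromide. Nicked, relaxed and supercoiled bands viewed under UV.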

The subject of a further test is Nucleic Acid. Description: Binding affinity to polyA-polyU double stranded RNA at 0.3 of [compound]/[double stranded polynucleotide] at pH 7.0 by thermal denaturation assay. In kind it is nucleic-acid assay. A digest of the protocol: (§3)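 Absorbance at 260 nm followed against temperature for free polynucleotide and complexes, in Na cacodylate buffer pH 7.0, I = 0.05 mol dm^-3. Ligand absorbance subtracted and curves normalized. Tm taken from the first-derivative maximum or by tangent method. ΔTm = Tm(complex) − Tm(free), average of at least two runs, error ±0.5 °C.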

The test system of test [5] is DNA. Description: Binding affinity to calf thymus DNA at pH 7.0 by fluorimetric titration. As to conditions: Bos taurus. The class given is nucleic-acid assay. A digest of the protocol:
(§4)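 Polynucleotide, given as phosphate concentration, added in portions to the compound in Na cacodylate buffer pH 7.0, I = 0.05 mol dm^-3, with polynucleotide in high excess. Emission recorded 350–550 nm, absorbance below 0.05 at excitation. Ks and n from nonlinear least-squares Scatchard fits. log K recalculated at fixed n = 0.2.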

The subject of test [6] is DNA. Description: Binding affinity to calf thymus DNA at 0.1 of [compound]/[calf thymus DNA] at pH 7.0 by thermal denaturation assay. In kind it is nucleic-acid assay. As to conditions: Bos taurus. A digest of the protocol:
as §3

In test [7] the test system is DNA. Description: Binding affinity to calf thymus DNA at 0.2 of [compound]/[calf thymus DNA] at pH 7.0 by thermal denaturation assay. The class given is nucleic-acid assay. The note with it: Bos taurus. Summed up:
as §3

Test [8] has as its system DNA. Put plainly: Binding affinity to calf thymus DNA at 0.3 of [compound]/[calf thymus DNA] at pH 7.0 by thermal denaturation assay. The note with it: Bos taurus. The class given is nucleic-acid assay. A digest of the protocol: as §3
The species entered for test [9] is Bos taurus. Put plainly: Inhibition of calf thymus topoisomerase 1-mediated supercoiled plasmid pCI DNA relaxation activity at 10 uM after 30 mins by gel electrophoresis. A digest of the protocol:
as §2

The species entered for test [10] is Bos taurus. Description: Inhibition of calf thymus topoisomerase 1 assessed as induction of supercoiled plasmid pCI DNA nicking at 10 uM after 30 mins by gel electrophoresis. Summed up:
as §2

The test system of test [11] is MIA PaCa-2. Description: Cell cycle arrest in human MiaPaCa2 cells assessed as accumulation at sub G1 phase at 10 uM after 24 hrs by flow cytometry. The class given is functional. Summed up: (§5)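 2 × 10⁵ cells per well, compound (10 µM) added after 24 h, then 24, 48 or 72 h. Floating and attached cells pooled, fixed in 70% ethanol and kept at −20 °C. Stained with PI 1 µg/mL plus RNase A 0.2 µg/µL. 20 000 events by flow cytometry, phase percentages from DNA histograms. Duplicates, repeated at least twice.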
In general terms: Flow cytometry measures light scatter and fluorescence of single cells or particles in a stream.

Test [12] deals with MIA PaCa-2. Put plainly: Cell cycle arrest in human MiaPaCa2 cells assessed as accumulation at G1/G0 phase at 10 uM after 24 hrs by flow cytometry. In kind it is functional. Summed up: as §5
In test [13] the test system is MIA PaCa-2. Description: Cell cycle arrest in human MiaPaCa2 cells assessed as accumulation at S phase at 10 uM after 24 hrs by flow cytometry. The class given is functional. A digest of the protocol:
as §5

In test [14] the test system is MIA PaCa-2. Description: Cell cycle arrest in human MiaPaCa2 cells assessed as accumulation at G2/M phase at 10 uM after 24 hrs by flow cytometry. In kind it is functional. Summed up:
as §5

For test [15], the system named is MIA PaCa-2. Description: Cell cycle arrest in human MiaPaCa2 cells assessed as accumulation at sub G1 phase at 10 uM after 48 hrs by flow cytometry. The class given is functional. Summed up:
as §5

Test [16] deals with MIA PaCa-2. Description: Cell cycle arrest in human MiaPaCa2 cells assessed as accumulation at G1/G0 phase at 10 uM after 48 hrs by flow cytometry. In kind it is functional. A digest of the protocol:
as §5

Test [17] deals with MIA PaCa-2. Description: Cell cycle arrest in human MiaPaCa2 cells assessed as accumulation at S phase at 10 uM after 48 hrs by flow cytometry. The class given is functional. A digest of the protocol:
as §5

Test [18] relates to MIA PaCa-2. Put plainly: Cell cycle arrest in human MiaPaCa2 cells assessed as accumulation at G2/M phase at 10 uM after 48 hrs by flow cytometry. The class given is functional. A digest of the protocol: as §5
For test [19], the system named is MIA PaCa-2. Description: Cell cycle arrest in human MiaPaCa2 cells assessed as accumulation at sub G1 phase at 10 uM after 72 hrs by flow cytometry. The class given is functional. A digest of the protocol:
as §5

Test [20] has as its system MIA PaCa-2. Description: Cell cycle arrest in human MiaPaCa2 cells assessed as accumulation at G1/G0 phase at 10 uM after 72 hrs by flow cytometry. In kind it is functional. Summed up: as §5
Test [21] deals with MIA PaCa-2. Put plainly: Cell cycle arrest in human MiaPaCa2 cells assessed as accumulation at S phase at 10 uM after 72 hrs by flow cytometry. In kind it is functional. Summed up: as §5
The subject of test [22] is MIA PaCa-2. Put plainly: Cell cycle arrest in human MiaPaCa2 cells assessed as accumulation at G2/M phase at 10 uM after 72 hrs by flow cytometry. In kind it is functional. Summed up: as §5
In test [23] the test system is MIA PaCa-2. Description: Induction of apoptosis in human MiaPaCa2 cells at 5 uM after 72 hrs by annexin V assay. The class given is functional. Summed up: (§6)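 2 × 10⁴ cells per well, compounds added after 24 h, exposure 72 h. Floating and attached cells collected, washed and stained with annexin-V-fluorescein plus PI in Hepes buffer, then counted by fluorescence microscopy. Annexin-V-positive cells scored apoptotic, annexin-V/PI-positive scored necrotic. Apoptotic percentage taken relative to total cells.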

In test [24] the test system is MIA PaCa-2. Put plainly: Induction of apoptosis in human MiaPaCa2 cells at 10 uM after 72 hrs by annexin V assay. In kind it is functional. Summed up: as §6
Test [25] concerns HeLa. Description: Induction of apoptosis in human HeLa cells at 5 uM after 72 hrs by annexin V assay. The class given is functional. Summed up: as §6
Test [26] deals with HeLa. Description: Induction of apoptosis in human HeLa cells at 10 uM after 72 hrs by annexin V assay. In kind it is functional. A digest of the protocol:
as §6

Test [27] in a line: Binding affinity to polyA-polyU double stranded RNA at pH 7.0 by fluorimetric titration. Summed up: as §4
Test [28] is described as follows: Binding affinity to polyG-polyC double stranded RNA at pH 7.0 by fluorimetric titration. A digest of the protocol: as §4
Test [29] is filed under the species Bos taurus. Put plainly: Inhibition of calf thymus topoisomerase 1-mediated supercoiled plasmid pCI DNA relaxation activity at 200 uM after 30 mins by gel electrophoresis. A digest of the protocol:
(§7)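 Calf thymus topoisomerase I (8 U) with 0.8 µg supercoiled pCI in Tris-HCl pH 7.5 buffer with 175 mM KCl, 5 mM MgCl2, 0.1 mM EDTA and 2.5% glycerol, 37 °C for 30 min. Stopped with SDS, then proteinase K at 37 °C for 15 min and phenol/chloroform extraction. Run on 1% agarose with or without 0.5 µg/mL EtBr and viewed under UV.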

For test [30], the species on record is Bos taurus. Description: Inhibition of calf thymus topoisomerase 1 assessed as induction of supercoiled plasmid pCI DNA nicking at 200 uM after 30 mins by gel electrophoresis. A digest of the protocol: as §7

Structures are written as SMILES. The source made the active and inactive calls. No cut-off for these calls is given here. Some results are limits rather than exact numbers.

As usually defined, the IC50 is the concentration at which inhibition is half-maximal. As to `C(=C\c1ccco1)/c1nc2ccc(C3=NCCN3)cc2[nH]1`, the IC50 in the test with HEp-2 is 67 µM; with HeLa [1], 10 µM; with MIA PaCa-2 [2] it was 51 µM; with SW-620, 50 µM; in the test on MCF7 it was 9 µM; in [3], greater than 100 µM.

Turning to `CC[C@@]1(O)C(=O)OCc2c1cc1n(c2=O)Cc2cc3ccccc3nc2-1`, the outcome in the test filed under Bos taurus [4] was Active.

Regarding `N=C(N)c1ccc2nc(/C=C/c3ccco3)[nH]c2c1`, the IC50 with HEp-2 was 19 µM; with HeLa [1], 4 µM; in the test with MIA PaCa-2 [2], greater than 100 µM; in the test with SW-620, 16 µM; with MCF7, 12 µM; in test [3], greater than 100 µM.

For orientation: ΔTm means the change in melting temperature against a reference sample. For `N=C(NC1CCCCC1)c1ccc2nc(/C=C/c3ccco3)[nH]c2c1`, the ΔTm in the test on Nucleic Acid amounted to 1.6 °C; in the test with DNA [6], 1 °C; in the test on DNA [7], 1.6 °C; in the test on DNA [8], 1.5 °C. Besides, the half-inhibitory concentration (IC50) in the test with HEp-2 is 65 µM; in the test on HeLa [1] it was 6 µM; in the test with MIA PaCa-2 [2] it was 78 µM; in the test with SW-620, greater than 100 µM; with MCF7, 19 µM; in [3], greater than 100 µM. The log K with DNA [5] turned out to be 5.2.

For `CC[n+]1c(-c2ccccc2)c2cc(N)ccc2c2ccc(N)cc21`, in the test listed under Bos taurus [9], the outcome was Active. Also, in the test filed under Bos taurus [10], the outcome was inactive.

On to `C(=C\c1cccs1)/c1nc2ccc(C3=NCCN3)cc2[nH]1.Cl`, for which the ΔTm with Nucleic Acid amounted to 2.2 °C; in the test with DNA [6], 1.3 °C; in the test with DNA [7], 1.3 °C; with DNA [8], 1.4 °C. The half-inhibitory concentration (IC50) in the test on HEp-2 turned out to be 11 µM; with HeLa [1], 5 µM; in the test on MIA PaCa-2 [2] it was 10 µM; with SW-620, 11 µM; with MCF7, 3 µM; in test [3], 29 µM. In addition, the Activity with MIA PaCa-2 [11] stood at 1%; with MIA PaCa-2 [12], 39%; in the test on MIA PaCa-2 [13], 42%; in the test with MIA PaCa-2 [14] it was 19%; with MIA PaCa-2 [15], 1%; with MIA PaCa-2 [16], 49%. Moreover, the Activity in the test on MIA PaCa-2 [17] turned out to be 31%; with MIA PaCa-2 [18] it was 20%; in the test on MIA PaCa-2 [19], 3%; in the test on MIA PaCa-2 [20], 55%; with MIA PaCa-2 [21] it was 26%; in the test with MIA PaCa-2 [22], 19%. The Activity with MIA PaCa-2 [23] stood at 2%; with MIA PaCa-2 [24], 4%; with HeLa [25] it was 8%; with HeLa [26] it was 14%. Also, the log K in the test with DNA [5] is 5; in test [27], 5.8; in test [28] it was 5.6. For the same compound, the result in the test listed under Bos taurus [29] and in the test filed under Bos taurus [30] was Active.

These data come from ChEMBL document CHEMBL1155950, “Novel amidino-substituted thienyl- and furylvinylbenzimidazole: derivatives and their photochemical conversion into corresponding diazacyclopenta[c]fluorenes. synthesis, interactions with DNA and RNA, and antitumor evaluation. 4” (J Med Chem, 2008).
